Experimental data as given in ChEMBL document CHEMBL1148839, “Synthesis of new xanthone analogues and their biological activity test--cytotoxicity, topoisomerase II inhibition, and DNA cross-linking study” (Bioorg Med Chem Lett, 2007).

Columns and labels:
LNCaP = assay: Cytotoxicity against human LnCap cells after 4 days by MTT assay; format: functional, cell-based; settings: 96 h
Procedure, shortened: (§1)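 Cells from ATCC seeded at 2-4×10^4 per well, attached overnight in medium with 10% FBS, 37 °C, 5% CO2. On day 1 medium replaced with medium containing graded compound concentrations. On day 4 MTT added (final 0.5 mg/mL), 4 h further incubation, DMSO solubilization, absorbance at 570 nm. IC50 from four-parameter logistic fit; each value average of four experiments.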

MCF7 = assay: Cytotoxicity against human MCF7 cells after 4 days by MTT assay; format: functional, cell-based; settings: MCF7, 96 h; procedure, shortened: as §1
HCT-116 = assay: Cytotoxicity against human HCT116 cells after 4 days by MTT assay; format: functional, cell-based; settings: HCT-116, 96 h; procedure, shortened: as §1
MDA-MB-231 = assay: Cytotoxicity against human MDA-MB-231 cells after 4 days by MTT assay; format: functional, cell-based; settings: MDA-MB-231, 96 h; procedure, shortened: as §1
HeLa = assay: Cytotoxicity against human HeLa cells after 4 days by MTT assay; format: functional, cell-based; settings: 96 h; procedure, shortened: as §1
Homo sapiens = organism: Homo sapiens; assay: Inhibition of human topoisomerase 2-mediated DNA relaxation at 100 uM relative to etoposide
Procedure, shortened: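 Relaxation assay: supercoiled pBR322 plasmid DNA (0.3 µg) incubated with 0.2 unit human topoisomerase II and compound (20 and 100 µM), 37 °C, 30 min. Etoposide as positive control. Inhibition ratio calculated from gel band densitometry.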

Escherichia coli = assay: Effect on pBR322 DNA cross linking activity after 1 hr
Procedure, shortened: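 Linearized pBR322 DNA (0.5 µg) incubated with compound at 0, 10, 50, 100, 200 µM for 1 h at room temperature in 10 mM Tris-HCl pH 7.5. Run on 1.2% alkaline agarose gel (40 mM NaOH, 1 mM EDTA running buffer), neutralized, ethidium bromide stained, UV visualized.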

Row | Compound | IC50 (LNCaP) | IC50 (MCF7) | IC50 (HCT-116) | IC50 (MDA-MB-231) | IC50 (HeLa) | inhibition (Homo sapiens) | Activity (Escherichia coli)
1 | O=c1c2ccccc2oc2cc(OCC3CO3)cc(OCC3CO3)c12 (configuration not stated) | 9 µM | 3.2 µM | 10.2 µM | 12.8 µM | 23.3 µM | 100% | Dose-dependent effect
2 | O=c1c2ccccc2oc2cc(OCC3CO3)cc(O)c12 (configuration not stated) | 93.1 µM | 68.4 µM | 80.8 µM | > 100 µM | 68.7 µM |  | 
3 | COc1cccc2c(=O)c3c(O)cc(OCC(O)CCl)cc3oc12 (configuration not stated) | > 100 µM | > 100 µM | 31.4 µM | 81.4 µM | 60.3 µM |  | 
4 | O=c1c2ccccc2oc2cc(OCC(O)CCl)cc(O)c12 (configuration not stated) | > 100 µM | > 100 µM | > 100 µM | > 100 µM | > 100 µM |  | 
5 | COc1cccc2c(=O)c3c(O)cc(OCC(O)CBr)cc3oc12 (configuration not stated) | > 100 µM | 97.8 µM | > 100 µM | 99.8 µM | > 100 µM |  | 
6 | COc1cccc2c1C(=O)c1c(O)c3c(c(O)c1C2=O)C[C@@](O)(C(=O)CO)C[C@@H]3O[C@H]1C[C@H](N)[C@H](O)[C@H](C)O1 [DOXORUBICIN] | 4.6 µM |  | 7.7 µM | 17.6 µM | 3.3 µM |  | 
7 | O=c1c2ccccc2oc2cc(OCC(O)CBr)cc(O)c12 (configuration not stated) | 64.4 µM | 53.5 µM | 16.9 µM | 76.3 µM | 98.1 µM | 57% | 
8 | COc1cccc2c(=O)c3c(O)cc(OCC4CO4)cc3oc12 (configuration not stated) | > 100 µM | > 100 µM | > 100 µM | > 100 µM | > 100 µM |  | 
